Results from ChEMBL document CHEMBL4028902, “Azetidine and Piperidine Carbamates as Efficient, Covalent Inhibitors of Monoacylglycerol Lipase” (J Med Chem, 2017).

Key:
Monoglyceride lipase = biological target: T1, Monoglyceride lipase (Homo sapiens, UniProt Q99685); assay: Inhibition of human recombinant MAGL using 7-HCA as substrate preincubated for 30 mins followed by substrate addition measured after 60 mins by fluorescence assay
T1 sequence (Q99685 whole entry): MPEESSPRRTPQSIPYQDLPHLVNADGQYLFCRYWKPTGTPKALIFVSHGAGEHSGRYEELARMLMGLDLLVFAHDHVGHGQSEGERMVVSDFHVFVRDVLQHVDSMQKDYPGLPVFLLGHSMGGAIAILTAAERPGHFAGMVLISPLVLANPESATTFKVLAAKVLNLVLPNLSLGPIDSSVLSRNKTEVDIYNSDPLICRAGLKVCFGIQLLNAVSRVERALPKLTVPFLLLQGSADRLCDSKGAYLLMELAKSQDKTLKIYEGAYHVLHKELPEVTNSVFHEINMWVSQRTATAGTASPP
Summary of the method: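 Reaction started with 7-HCA (5 μM final), run 60 min, fluorescence Ex/Em 340/465. Percent inhibition versus no-compound and full-inhibition controls; IC50 from four-parameter fit.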

[1] = biological target: T2, Monoglyceride lipase (Homo sapiens) (UniProt Q99685); assay: Ratio of Kinact to Ki for human recombinant MAGL using 7-HCA as substrate after 60 mins by fluorescence assay
T2 sequence (whole entry): T1 sequence (Q99685 whole entry)
Summary of the method: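 Run as the MAGL 7-HCA assay, but substrate added with no preincubation (T = 0), fluorescence read every minute at decreasing compound concentrations to give progress curves. kobs from each curve; kinact/KI from a plot of kobs against compound concentration.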

[2] = biological target: T3, Fatty-acid amide hydrolase 1 (Homo sapiens, UniProt O00519); assay: Inhibition of human recombinant FAAH using arachidonoyl-AMC as substrate preincubated for 30 mins followed by substrate addition measured after 60 mins by fluorescence assay
T3 sequence (O00519 whole entry): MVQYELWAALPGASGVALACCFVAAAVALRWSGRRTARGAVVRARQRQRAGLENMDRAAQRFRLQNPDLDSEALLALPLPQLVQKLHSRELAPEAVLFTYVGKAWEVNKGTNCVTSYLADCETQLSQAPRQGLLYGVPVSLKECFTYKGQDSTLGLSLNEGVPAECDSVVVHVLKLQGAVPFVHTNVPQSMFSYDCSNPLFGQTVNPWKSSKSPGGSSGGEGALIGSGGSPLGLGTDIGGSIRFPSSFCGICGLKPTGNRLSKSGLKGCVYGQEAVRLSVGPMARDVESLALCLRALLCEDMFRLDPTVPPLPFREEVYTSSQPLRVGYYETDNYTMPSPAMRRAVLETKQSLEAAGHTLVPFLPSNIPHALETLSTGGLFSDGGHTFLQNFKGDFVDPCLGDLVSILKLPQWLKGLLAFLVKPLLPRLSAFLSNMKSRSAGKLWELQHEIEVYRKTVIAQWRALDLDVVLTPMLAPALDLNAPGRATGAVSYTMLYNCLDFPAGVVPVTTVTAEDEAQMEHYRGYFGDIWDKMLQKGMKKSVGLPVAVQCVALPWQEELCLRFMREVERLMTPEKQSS
Summary of the method: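 Human recombinant FAAH (0.0125 unit final) in 50 mM Tris pH 9.0, 1 mM EDTA, preincubated 30 min at room temperature with compound (final 30 μM–0.3 nM). Arachidonoyl-AMC added (5 μM final), reaction run 60 min, fluorescence Ex/Em 355/460. Percent inhibition versus no-compound and full-inhibition controls.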

[3] = Lipophilicity, log D of the compound; assay type: physicochemical; settings: octanol/water

Row | SMILES | IC50 (Monoglyceride lipase) [nM] | Ratio [1] [M⁻¹ s⁻¹] | IC50 [2] [nM] | logD [3]
1 | O=C(OC(C(F)(F)F)C(F)(F)F)N1CC(c2nc(-c3ccccc3)no2)C1 | 0.38 | 840000 | 420 | 4.2
2 | Cn1ccc(C2CN(C(=O)OC(C(F)(F)F)C(F)(F)F)C2)n1 | 39 | 4050 | > 20000 | 2.4
3 | O=C(OC(C(F)(F)F)C(F)(F)F)N1CC(c2cc(-c3ccccc3)n(-c3ccccc3)n2)C1 | 0.3 | 293000 | 490 | 5.7
4 | O=C(OC(C(F)(F)F)C(F)(F)F)N1CC(c2ccnc(N3CCOCC3)n2)C1 | 1.9 | 121000 | > 30000 | 3
5 | O=C(OC(C(F)(F)F)C(F)(F)F)N1CC(c2ccn(-c3ccc(F)c(F)c3)n2)C1 | 0.18 | 978000 | 670 | 4.6
6 | O=C(OC(C(F)(F)F)C(F)(F)F)N1CC(c2ccn(C3CCOCC3)n2)C1 | 1.9 | 102000 | 9400 | 3.2
7 | O=C(OC(C(F)(F)F)C(F)(F)F)N1CC(N2CCN(c3ncccn3)CC2)C1 | 3.2 | 18000 | 2500 | 2.9
8 | O=C(OC(C(F)(F)F)C(F)(F)F)N1CC(c2ccn(-c3cnccn3)n2)C1 | 0.74 | 329000 | 1100 | 2.8
9 | O=C(OC(C(F)(F)F)C(F)(F)F)N1CC(c2ccn(Cc3ccccc3)n2)C1 | 0.41 | 791000 | 160 | 4.4
